# Compound activity deposited in PubChem by several laboratories.
# Most compounds without a hit are left out; they make up all but 1.1% or so of the library.
# DAGLB inh = diacylglycerol lipase beta (human) inhibition | Q8NCG7 | HEK293T DAGLB membrane lysate, EnzChek fluorogenic substrate | inhibition, % at 5.17 µM | actives 0.059% (n = 340,000); in the data active = inhibition above about 34%;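 also: 0% = enzyme with vehicle and 100% = wells lacking enzyme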
# Target sequence (Q8NCG7 whole entry, looked up): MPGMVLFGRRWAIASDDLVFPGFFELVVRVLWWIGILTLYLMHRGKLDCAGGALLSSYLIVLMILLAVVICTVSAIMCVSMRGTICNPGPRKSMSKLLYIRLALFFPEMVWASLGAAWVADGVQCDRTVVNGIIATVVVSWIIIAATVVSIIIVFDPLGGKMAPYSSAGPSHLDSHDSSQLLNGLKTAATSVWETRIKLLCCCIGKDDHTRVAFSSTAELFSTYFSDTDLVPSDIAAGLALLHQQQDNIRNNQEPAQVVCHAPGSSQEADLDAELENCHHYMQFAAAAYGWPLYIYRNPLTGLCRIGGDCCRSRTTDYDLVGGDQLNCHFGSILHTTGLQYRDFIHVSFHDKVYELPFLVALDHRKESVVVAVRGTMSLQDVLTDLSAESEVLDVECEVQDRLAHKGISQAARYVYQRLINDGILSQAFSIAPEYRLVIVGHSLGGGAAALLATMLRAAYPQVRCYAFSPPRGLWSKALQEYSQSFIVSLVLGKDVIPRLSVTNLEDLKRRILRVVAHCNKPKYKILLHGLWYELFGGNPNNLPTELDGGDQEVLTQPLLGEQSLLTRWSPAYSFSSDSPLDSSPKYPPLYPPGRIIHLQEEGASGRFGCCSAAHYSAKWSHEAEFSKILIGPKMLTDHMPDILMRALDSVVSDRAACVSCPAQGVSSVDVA
# Vif imaging = inhibitors of HIV Vif. HEK293T cells, Vif self-association by quenched fluorescence, imaging, 24 h. inhibition, % at 7.49 µM. actives 0.35% (n = 340,000); in the data active = inhibition above about 50%, passing the limit was not always enough; inconclusive = no clear call, values can overlap the other calls; inactive = below about 31%
# NR2E3 ag-1 = activates human NR2E3 receptor; Q9Y5X4; CHO-S Gal4-NCOR/VP16-NR2E3 two-hybrid, luciferase; inhibition of corepressor binding, % at 3.98 µM; actives 0.35% (n = 360,000); AID 602229;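 active = inhibition above the mean of all tested compounds plus 3 SD, cut at about 70% in these data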;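 also: 0% = DMSO with NR2E3 transfected cells and 100% = cells lacking NR2E3 construct; higher means lower luciferase signal from less NR2E3 corepressor binding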
# NR2E3 ag-2 = activates human photoreceptor nuclear receptor NR2E3. inhibition of corepressor binding, % at 4.78 µM. actives 0.12% (n = 320,000). AID 2300. Q9Y5X4. GST-NR2E3/biotin-RetCOR TR-FRET, 1536-well;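 active = percent inhibition above the cutoff of mean plus 3 SD of all tested compounds, set per screening campaign, cut at about 20% in these data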;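 also: 0% = DMSO wells and 100% = biotin wells as full block of FRET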
#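 Format: 1536-well format; test system: GST-NR2E3 and biotin-RetCOR proteins; read-out basis: percent inhibition of TR-FRET ratio; timing: 5 h incubation at 4 °C; detection: time-resolved FRET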
# MT1-MMP act inh = MT1-MMP (human) activation inhibition; P50281; HT1080 RFP-PRO-GFP cells, GFP/RFP ratio fluorescence, overnight; percent of plate control window, DMSO zero; GFP/RFP ratio change, % at 20 µM; actives 0.061% (n = 360,000); AID 651647;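 active = GFP/RFP ratio change of at least 30% with cell ATP level not reduced by more than half and red fluorescence within 50% of control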
#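 Assay system: HT1080 cells carrying an RFP-PRO-GFP reporter | Dosing: Single dose of 20 µM compound, 1% DMSO final | Incubation: Cells overnight before dosing, compound overnight, 37 °C, 5% CO2 | Evaluation: GFP/RFP fluorescence ratio | Control set: DMSO and RFP-L50D-GFP cell wells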
# HCV core dimer = blocks dimerization of HCV core protein | TR-FRET GST/Flag-core106 dimerization, 1536-well | inhibition, % at 5 µM | actives 0.33% (n = 300,000);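 active = inhibition above the mean of all tested compounds plus 3 SD, set per screening campaign, cut at about 45% in these data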
#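 Test system: GST/Flag-tagged HCV core106 proteins; Medium: KF-containing HEPES buffer, pH 7.45, DTT, CHAPS, BSA; Times: compound-protein-antibody incubation 4 h at 22.5 °C; Detection: TR-FRET 671 and 617 nm emission; Benchmarks: wells lacking GST-core106 and wells with excess unlabelled core106.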
# An asterisk follows results filed as active; i = inactive; ? = inconclusive; . = not tested or not shown.
SMILES,DAGLB inh,Vif imaging,NR2E3 ag-1,NR2E3 ag-2,MT1-MMP act inh,HCV core dimer
COc1ccc(-c2nc(CS(=O)(=O)CC(=O)NCCc3ccccc3)c(C)o2)cc1,0,56*,-18,3,1,-1
O=C(Cc1cccc2ccccc12)N/N=C/c1ccc(Sc2cccc3cccnc23)o1,.,.,.,3,.,23
O=C(Nc1ccc(NS(=O)(=O)c2ccccc2)c(Cl)c1)c1ccccc1,-1,3,1,.,2,.
COC(=O)C[C@H]1C=C[C@@H](NC(=O)C2CC2)[C@@H](CO)O1,.,.,.,.,0,.
CC1(C)C2C/C(=N\O)C(C)(/[N+]([O-])=C/c3cccc([N+](=O)[O-])c3)CC21 (stereo unspecified),0,6,-4,1,3,4
COc1ccc(NC(=O)/C(Cl)=C(/Cl)S(=O)(=O)Cc2ccc(C)cc2)cn1,13,-19,86*,.,2,.
C=C(C)C(=O)N1CC2(CC(c3cccc(NC(=O)/C=C\C=C/C)c3)=NO2)C[C@H]1C(N)=O (stereo partly specified),0,4,-12,-3,0,56*
COc1ccc(C(=O)C2CCCN(C(=O)/C=C/c3ccccn3)C2)c(C)c1 (stereo unspecified),1,0,-5,3,1,5
O=C(N/N=C/c1cccnc1)c1ccc2c(c1)OCCO2,1,-4,-87,1,3,6
O=C(N/N=C/c1ccc(F)cc1)c1cc(-c2ccco2)nc2ccccc12,5,1,-75,0,-4,69*
COc1ccc(NC(=O)c2ccc(Cl)nc2)cc1S(=O)(=O)N1CCOCC1,1,-15,-4,-1,1,.
O=C1N[C@@H](Cc2ccccc2)C(=O)N2CCCC12 (stereo partly specified),1,18,-31,.,5,.
Cc1sc2ncnc(Sc3nnnn3-c3ccccc3)c2c1C,1,.,-12,6,-1,0
Nc1ccccc1SCC(=O)Nc1ccc(N2CCOCC2)cc1,-2,57*,4,0,-1,-8
O=C(COC(=O)C1CC2C=CC1C2)NCc1ccco1 (stereo unspecified),0,9,-9,-4,-3,76*
C=CCN1C(=O)/C(=C2/Sc3ccccc3N2CC)SC1=S,0,85*,-5,-3,-9,-9
O=[N+]([O-])CC(=Nc1ccc(Cl)cc1)N/N=C\c1oc(O)c2ccccc12,9,2,-54,6,-7,61*
Cc1csc(SCCn2c(N3CCN(c4ccccc4)CC3)nc3c2c(=O)[nH]c(=O)n3C)n1,2,57*,13,-1,2,4
CCOC(=O)C1=C(CSc2nc3c(cc2C#N)CN(C)CC3)OC(N)=C(C#N)C1c1ccncc1 (stereo unspecified),-3,0,-3,1,-41,5
Cc1ccc(-n2nc3c(N4CCC(C(=O)NCCc5ccccc5C)CC4)nnc(C)c3c2C)cc1,0,54*,40,4,-5,24
CCc1ccc(CCC(=O)Nc2nnc(C)s2)o1,-4,55*,1,0,3,0
CCOc1ccc(C(CC(=O)O)NC(=O)Cc2ccc(Cl)cc2)cc1 (stereo unspecified),-5,5,8,-2,3,11
CC(=O)Nc1ccc(N=Cc2nc(-c3ccc(C)cc3)oc2O)cc1,8,-7,-2,-5,0,65*
CCCNC(=O)C1(C)CCCN(Cc2cc(-c3ccccc3)n(C)n2)C1 (stereo unspecified),.,-5,-15,.,2,.
CCn1c(O)c(C=Nc2ccccc2)sc1=S,.,.,.,1,.,-5
SMILES,DAGLB inh,Vif imaging,NR2E3 ag-1,NR2E3 ag-2,MT1-MMP act inh,HCV core dimer
O=C(NCC1CC1)NC(=O)c1c(F)cccc1Cl,-4,50*,-27,-1,-3,-3
CC12CCC(=O)C=C1CCC1C2C(O)CC2(C)C1CCC2(O)C(=O)CO (stereo unspecified),0,50*,15,-1,0,10
COCCn1c(COc2ccccc2)nnc1SCC(N)=O,3,60*,2,.,-1,.
CCNc1nc(NCC)n2c(SCC(=O)Nc3ccc(C)cc3Br)nnc2n1,-1,-2,19,.,4,.
O=C1c2ccccc2C(Nc2ccc3c(c2)OCO3)N1Cc1ccc2c(c1)OCO2 (stereo unspecified),4,.,-27,1,-6,50*
Cc1ccc(C)n1-c1cccc(N)c1,.,.,.,0,.,64*
CCOC(=O)c1ccc(NC(=O)CSc2nc(C)cc(=O)[nH]2)cc1,3,.,-11,-2,-1,63*
N#Cc1ccc(-c2ccccc2)nc1SCC(=O)c1cccc(Cl)c1,-4,i,-17,5,-39,-28
COc1ccc(C2C(C(=O)c3ccc(C)o3)=C(O)C(=O)N2Cc2cccnc2)cc1 (stereo unspecified),-5,-18,-22,11,1,0
Cc1ccc(Cl)cc1N1CCN(C(=O)CSc2nnc3n2C(C)(C)Cc2ccccc2-3)CC1,0,-6,87*,0,-12,34
OC(CNCc1cccnc1)COc1ccc2ccccc2c1 (stereo unspecified),1,-6,8,.,5,.
COc1ccc(C2=Nn3c(nnc3-c3ccccc3)SC2)cc1OC,0,13,-1,-5,2,5
Cc1ccc(NS(=O)(=O)c2ccc(C)c(C(=O)NCC(c3ccccc3)N(C)C)c2)cc1 (stereo unspecified),1,14,-32,-5,2,.
COC(=O)c1ccc(OCC2c3cc(OC)c(OC)cc3CCN2C(=O)c2ccco2)cc1 (stereo unspecified),-2,69*,18,1,-14,4
CC1CCCCC1NC(=O)CN1CCN(S(=O)(=O)c2ccc(Br)s2)CC1 (stereo unspecified),-11,-17,10,-2,-6,.
CC(C)N1CCCC(C)(C(=O)Nc2nccc3ccccc23)C1 (stereo unspecified),.,-4,-39,.,2,.
CCOC(=O)C1=C(C)NC(=O)NC1,-2,74*,-3,3,3,-6
CC(C)c1ccc(-c2nc(N3CCCCC3)[nH]c(=O)c2C#N)cc1,-3,-2,-14,2,0,11
COc1ccc(NC(=O)Cc2ccc(Cl)c(Cl)c2)cn1,3,5,2,-2,0,-1
Cc1sc2ncnc(N3CCC(C(=O)NNC(=O)COc4ccc(Cl)cc4)CC3)c2c1C,1,8,-15,.,-11,.
COC(=O)/C=c1/s/c(=C(\C#N)C(=O)NCc2ccco2)n(-c2ccccc2)c1=O,2,6,-17,3,9,29
